Measurements: ChEMBL document CHEMBL3112586, “Synthesis of neolignans as microtubule stabilisers” (Bioorg Med Chem, 2014)
Activity calls are given as the source filed them. The rule behind the calls is not given here.

Assays:
Mus musculus [1] = assay: Toxicity in Swiss albino mouse assessed as absolute spleen weight at 5 to 1000 mg/kg, po relative to control; assay type: organism-based; parameters: dose 5-1000 mg/kg, route oral; settings: in vivo
MDA-MB-231 [2] = assay: Cytotoxicity against human MDA-MB-231 cells after 24 hrs by MTT assay; assay type: functional, cell-based; settings: MDA-MB-231, 24 h
In short: (§1)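 Cells in DMEM, 10% FBS, 37 °C, 5% CO2, plated and incubated 24 h; compounds diluted in phenol-red-free DMEM with 0.5% FBS, vehicle control; after exposure, MTT (5 mg/mL stock) added 3 h, formazan dissolved in DMSO, absorbance 570 nm; IC50 derived; podophyllotoxin and tamoxifen positive controls.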

Mus musculus [3] = assay: Toxicity in Swiss albino mouse assessed as change in albumin level at 1000 mg/kg, po (reference value: 3.35 +/- 0.51 g/dL); assay type: organism-based; parameters: dose 1000 mg/kg, route oral; settings: in vivo
MCF7 [4] = assay: Cytotoxicity against human MCF7 cells after 24 hrs by MTT assay; assay type: functional, cell-based; settings: MCF7, 24 h; in short: as §1
Mus musculus [5] = assay: Toxicity in Swiss albino mouse assessed as change in SGPT level at 1000 mg/kg, po (reference value: 12.28 +/- 3.73 U/L); assay type: organism-based; parameters: dose 1000 mg/kg, route oral; settings: in vivo
Mus musculus [6] = assay: Toxicity in Swiss albino mouse assessed as change in SGOT level at 50 mg/kg, po (reference value: 25.27 +/- 1.32 U/L); assay type: organism-based; parameters: dose 50 mg/kg, route oral; settings: in vivo
Mus musculus [7] = assay: Toxicity in Swiss albino mouse assessed as change in WBC count at 50 mg/kg, po (reference value: 14.2 +/- 7.49 X 10^3/mm'3); assay type: organism-based; parameters: dose 50 mg/kg, route oral; settings: in vivo
Mus musculus [8] = assay: Toxicity in Swiss albino mouse assessed as change in neutrophil count at 5 to 1000 mg/kg, po relative to control; assay type: organism-based; parameters: dose 5-1000 mg/kg, route oral; settings: in vivo
[9] = Toxicity in po dosed Swiss albino mouse; assay type: organism-based; settings: in vivo
In short: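 Acute oral toxicity per OECD guideline 423. Mice of 20–25 g, 3 male and 3 female per group (n = 6), acclimatised 7 days. Single oral dose of 5, 50, 300 or 1000 mg/kg in DMSO suspended in 0.7% carboxymethyl cellulose; controls got vehicle only. Mortality and clinical signs checked hourly on the dosing day, then daily. On day 7: body weight, haematology, serum biochemistry, necropsy and organ weights.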

Mus musculus [10] = assay: Toxicity in Swiss albino mouse assessed as change in cholesterol level at 1000 mg/kg, po (reference value: 81.64 +/- 4.26 mg/dL); assay type: organism-based; parameters: dose 1000 mg/kg, route oral; settings: in vivo
Mus musculus [11] = assay: Toxicity in Swiss albino mouse assessed as change in RBC count at 300 mg/kg, po (reference value: 5.43 +/- 0.27 million/mm'3); assay type: organism-based; parameters: dose 300 mg/kg, route oral; settings: in vivo
MDA-MB-231 [12] = assay: Cell cycle arrest in human MDA-MB-231 cells assessed as increase in sub-diploid population after 24 hrs by propidium iodide staining-based FACS analysis; assay type: functional
In short: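 MDA-MB-231 grown in DMEM with 10% FBS at 37 °C, 5% CO2; 24 h treatment, then cold-PBS wash, 2 × 10⁶ cells/ml, absolute-ethanol fixation, RNase A, propidium iodide 50 µg/mL for 30 min at room temperature; flow cytometric DNA content, sub-diploid fraction scored.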

Mus musculus [13] = assay: Toxicity in Swiss albino mouse assessed as change in serum protein level at 5 mg/kg, po (reference value: 1.11 +/- 0.14 mg/ml); assay type: organism-based; parameters: dose 5 mg/kg, route oral; settings: in vivo
Mus musculus [14] = assay: Toxicity in Swiss albino mouse assessed as change in RBC count at 1000 mg/kg, po (reference value: 5.43 +/- 0.27 million/mm'3); assay type: organism-based; parameters: dose 1000 mg/kg, route oral; settings: in vivo
Mus musculus [15] = assay: Toxicity in Swiss albino mouse assessed as change in monocyte count at 5 to 1000 mg/kg, po relative to control; assay type: organism-based; parameters: dose 5-1000 mg/kg, route oral; settings: in vivo
Mus musculus [16] = assay: Toxicity in Swiss albino mouse assessed as change in SGPT level at 300 mg/kg, po (reference value: 12.28 +/- 3.73 U/L); assay type: organism-based; parameters: dose 300 mg/kg, route oral; settings: in vivo
Mus musculus [17] = assay: Toxicity in Swiss albino mouse assessed as relative lungs weight at 5 to 1000 mg/kg, po relative to control; assay type: organism-based; parameters: dose 5-1000 mg/kg, route oral; settings: in vivo
In short: (§2)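 One oral dose (5–1000 mg/kg; DMSO then 0.7% carboxymethyl cellulose vehicle; controls vehicle-only) was given to groups of 6 mice (3 male, 3 female). On day 7 the animals were sacrificed and necropsied for gross pathology. Absolute and relative weights of vital organs were recorded and compared with control.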

Mus musculus [18] = assay: Toxicity in Swiss albino mouse assessed as change in total haemoglobin level at 300 mg/kg, po (reference value: 11.39 +/- 0.84 g/dL); assay type: organism-based; parameters: dose 300 mg/kg, route oral; settings: in vivo
Mus musculus [19] = assay: Toxicity in Swiss albino mouse assessed as change in total haemoglobin level at 5 mg/kg, po (reference value: 11.39 +/- 0.84 g/dL); assay type: organism-based; parameters: dose 5 mg/kg, route oral; settings: in vivo
Mus musculus [20] = assay: Toxicity in Swiss albino mouse assessed as change in creatinine level at 1000 mg/kg, po (reference value: 0.63 +/- 0.18 mg/dL); assay type: organism-based; parameters: dose 1000 mg/kg, route oral; settings: in vivo
Mus musculus [21] = assay: Toxicity in Swiss albino mouse assessed as change in serum protein level at 50 mg/kg, po (reference value: 1.11 +/- 0.14 mg/ml); assay type: organism-based; parameters: dose 50 mg/kg, route oral; settings: in vivo
Mus musculus [22] = assay: Toxicity in Swiss albino mouse assessed as change in SGOT level at 5 mg/kg, po (reference value: 25.27 +/- 1.32 U/L); assay type: organism-based; parameters: dose 5 mg/kg, route oral; settings: in vivo
Mus musculus [23] = assay: Toxicity in Swiss albino mouse assessed as change in RBC count at 5 mg/kg, po (reference value: 5.43 +/- 0.27 million/mm'3); assay type: organism-based; parameters: dose 5 mg/kg, route oral; settings: in vivo
Mus musculus [24] = assay: Toxicity in Swiss albino mouse assessed as relative brain weight at 5 to 1000 mg/kg, po relative to control; assay type: organism-based; parameters: dose 5-1000 mg/kg, route oral; settings: in vivo; in short: as §2
Mus musculus [25] = assay: Toxicity in Swiss albino mouse assessed as change in RBC count at 50 mg/kg, po (reference value: 5.43 +/- 0.27 million/mm'3); assay type: organism-based; parameters: dose 50 mg/kg, route oral; settings: in vivo
Mus musculus [26] = assay: Toxicity in Swiss albino mouse assessed as change in ALKP level at 50 mg/kg, po (reference value: 218.67 +/- 12.43 U/L); assay type: organism-based; parameters: dose 50 mg/kg, route oral; settings: in vivo
Mus musculus [27] = assay: Toxicity in Swiss albino mouse assessed as change in ALKP level at 300 mg/kg, po (reference value: 218.67 +/- 12.43 U/L); assay type: organism-based; parameters: dose 300 mg/kg, route oral; settings: in vivo
MCF7 [28] = assay: Cytotoxicity against human MCF7 cells after 48 to 72 hrs by MTT assay; assay type: functional, cell-based; in short: as §1
MCF7 [29] = assay: Cell cycle arrest in human MCF7 cells assessed as decrease in S phase at 5 to 30 uM after 24 hrs by propidium iodide staining-based FACS analysis relative to untreated control; assay type: functional
In short: (§3)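 MCF-7 in DMEM, 10% FBS, 37 °C, 5% CO2; treated 24 h, harvested, washed cold PBS, resuspended 2 × 10⁶ cells/ml, fixed absolute ethanol, RNase A treated, propidium iodide (50 µg/mL) 30 min room temperature; DNA content by flow cytometry; phase distribution versus untreated control.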

Mus musculus [30] = assay: Toxicity in Swiss albino mouse assessed as absolute brain weight at 5 to 1000 mg/kg, po relative to control; assay type: organism-based; parameters: dose 5-1000 mg/kg, route oral; settings: in vivo
MCF7 [31] = assay: Cell cycle arrest in human MCF7 cells assessed as increase in sub-diploid population after 24 hrs by propidium iodide staining-based FACS analysis; assay type: functional; in short: as §3
Mus musculus [32] = assay: Toxicity in Swiss albino mouse assessed as absolute kidney weight at 5 to 1000 mg/kg, po relative to control; assay type: organism-based; parameters: dose 5-1000 mg/kg, route oral; settings: in vivo
Mus musculus [33] = assay: Toxicity in Swiss albino mouse assessed as change in WBC count at 1000 mg/kg, po (reference value: 14.2 +/- 7.49 X 10^3/mm'3); assay type: organism-based; parameters: dose 1000 mg/kg, route oral; settings: in vivo

CCOC(=O)/C=C/c1ccc(O)c(/C(=C/c2ccc(O)cc2)C(=O)OCC)c1
Activity (Mus musculus [1]): Non-toxic
IC50 (MDA-MB-231 [2]): 15 µM
Activity (Mus musculus [3]): 3.86 g/dL
IC50 (MCF7 [4]): 12 µM
Activity (Mus musculus [5]): 21.95 U/L
Activity (Mus musculus [6]): 34.34 U/L
Activity (Mus musculus [7]): 14.7 ×10³ /mm3
Activity (Mus musculus [8]): Non-toxic
MTD [9]: 300 mg/kg
Activity (Mus musculus [10]): 60.3 mg/dL
Activity (Mus musculus [11]): 5.11 million/mm3
Activity (MDA-MB-231 [12]): Dose-dependent effect
Activity (Mus musculus [13]): 0.88 mg/mL
Activity (Mus musculus [14]): 5.15 million/mm3
Activity (Mus musculus [15]): Non-toxic
Activity (Mus musculus [16]): 15.56 U/L
Activity (Mus musculus [17]): Non-toxic
Activity (Mus musculus [18]): 10.83 g/dL
Activity (Mus musculus [19]): 12.35 g/dL
Activity (Mus musculus [20]): 1.87 mg/dL
Activity (Mus musculus [21]): 0.94 mg/mL
Activity (Mus musculus [22]): 27.67 U/L
Activity (Mus musculus [23]): 5.99 million/mm3
Activity (Mus musculus [24]): Non-toxic
Activity (Mus musculus [25]): 5.58 million/mm3
Activity (Mus musculus [26]): 234.14 U/L
Activity (Mus musculus [27]): 217.42 U/L
Activity (MCF7 [28]): Active
Activity (MCF7 [29]): Active
Activity (Mus musculus [30]): Non-toxic
Activity (MCF7 [31]): Dose-dependent effect
Activity (Mus musculus [32]): Non-toxic
Activity (Mus musculus [33]): 15.94 ×10³ /mm3
